SMILES strings stand for the structures. In brackets after ≈: the same amount, converted by molar mass.

What is called IC50 is the concentration needed to halve the response being measured.

A short description of assay [1]: Immunosuppressant activity in mouse T cells assessed as inhibition of concanavalin A-induced cell proliferation. Format: functional, cell-based. The method, boiled down:
(§1)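 Splenic lymphocytes from male BALB/c mice aged 7-11 weeks, stimulated with concanavalin A (T cells) or LPS (B cells). Proliferation read as formation of MTT-formazan from exogenous MTT in the lymphocytes. Seven concentrations tested, each point the mean of 3 experiments. IC50 read from the concentration-versus-proliferation curve.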

Assay [2] can be described thus: Immunosuppressant activity in mouse B cells assessed as inhibition of LPS-induced cell proliferation. Format: functional, cell-based. The method, boiled down:
as §1

The subject of the next assay is T-cell. Put plainly: Ratio of IC50 for mouse T cells proliferation to IC50 for mouse B cells proliferation. Type of assay: functional.

As for `C=CC[C@@H]1/C=C(\C)C[C@H](C)C[C@H](OC)[C@H]2O[C@@](O)(C(=O)C(=O)N3CCCC[C@H]3C(=O)O[C@H](/C(C)=C/[C@@H]3CC[C@@H](O)[C@H](OC)C3)[C@H](C)[C@@H](O)CC1=O)[C@H](C)C[C@@H]2OC` [TACROLIMUS ANHYDROUS], the IC50 in assay [1] worked out at 1.5e-05 µg/mL (≈ 1.87e-05 µM); in assay [2] it was 0.0016 µg/mL (≈ 0.00199 µM).

As for `C=C1CC[C@H]2C(C)(C)CCC[C@]2(C)[C@H]1C[C@@]12O[C@@H]1C(=O)C(COC(=O)C[C@@](C)(O)CC(=O)O)=CC2=O`, the IC50 in assay [1] was 4.5 µg/mL (≈ 8.95 µM); in assay [2], 2 µg/mL (≈ 3.98 µM). Also, in the assay with T-cell, the “Ratio IC50” value was found to be 2.

As to `Cn1cnc([N+](=O)[O-])c1Sc1ncnc2[nH]cnc12` [AZATHIOPRINE], the IC50 in assay [1] and in assay [2] was 2.7 µg/mL (≈ 9.74 µM) each time.

`C=C1CC[C@H]2C(C)(C)CCC[C@]2(C)[C@H]1C[C@@]12O[C@@H]1C(=O)C(CO)=CC2=O`: the IC50 turned out to be 0.5 µg/mL (≈ 1.39 µM) in assay [1] and 0.25 µg/mL (≈ 0.697 µM) in assay [2]. The “Ratio IC50” value with T-cell is on record as 2.
